# From ChEMBL document CHEMBL3779860, “A Designed Tryptophan- and Lysine/Arginine-Rich Antimicrobial Peptide with Therapeutic Potential for Clinical Antibiotic-Resistant Candida albicans Vaginitis” (J Med Chem, 2016)
# Activity calls are given as the source filed them. The rule behind the calls is not given here.
# Legend:
# Mus musculus [1] = test: Antiinflammatory activity in antibiotic resistant Candida albicans clinical isolate 08030809 induced mouse vaginitis model assessed as reduction in IL-6 secretion in vaginal tissue administered as intravaginal instillation measured on day 10 by ELISA; type: functional, organism-based; conditions: Vagina
# Outline: (§1)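 Same estradiol-primed mouse model, infected intravaginally with C. albicans 08030809 and treated by intravaginal instillation (20 µL/mouse). Vaginal canals excised on day 10 of treatment and homogenised in 0.9% NaCl. Supernatant taken after 2,000 g for 15 min. TNF-α, IL-6, IL-1β and IL-10 measured by ELISA. Mean ± SE of three independent experiments; unpaired t-test versus vehicle.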
# Candida albicans [2] = test: Effect on cell morphology in antibiotic resistant Candida albicans clinical isolate 08030809 assessed as intracellular inclusions at MIC to 2.5 times MIC after 30 mins by scanning electron microscopy; type: functional, organism-based
# Outline: (§2)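 Exponential-phase C. albicans 08030809 was washed in PBS and resuspended in Sabouraud medium. Cells were treated 30 min at 37°C alongside a vehicle control. They were then fixed in 2.5% glutaraldehyde (4°C, 2 h) and 1% osmium tetroxide, dehydrated through graded ethanol, freeze-dried from tert-butanol, gold-coated and imaged by SEM. Images are typical of three experiments.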
# Candida albicans [3] = test: Effect on cell morphology in antibiotic resistant Candida albicans clinical isolate 08030809 assessed as cell membrane perforation at MIC to 2.5 times MIC after 30 mins by scanning electron microscopy; type: functional, organism-based; outline: as §2
# Candida albicans [4] = test: Antimicrobial activity against antibiotic resistant Candida albicans clinical isolate 08030809 assessed as clone count at 5 times MIC after 12 hrs by colony counting assay (reference value: 54153 +/- 8769 CFU); type: functional
# Candida albicans [5] = test: Antimicrobial activity against antibiotic resistant Candida albicans clinical isolate 08032710 compound treated in double distilled water measured after 36 hrs by disc diffusion method; type: functional; conditions: isolate 08032710, 36 h
# Outline: (§3)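 Salt-tolerance test: peptide at 2 mg/mL was prepared in sterile ddH2O, in 150 mM NaCl, or in PBS (150 mM NaCl, 2.7 mM KCl, 1.5 mM KH2PO4, 8 mM K2HPO4, pH 7.2). Anti-C. albicans activity was then assessed by inhibition zone on Sabouraud medium with 0.7% agar.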
# Candida albicans [6] = test: Antimicrobial activity against antibiotic resistant Candida albicans clinical isolate 08030809 after 16 hrs by broth dilution method; type: functional; conditions: isolate 08030809, 16 h
# Outline: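 Broth microdilution in Sabouraud liquid medium. Samples are stocks in 0.9% NaCl, 10 µL added to 90 µL broth plus 100 µL of 2 × 10^5 CFU/mL yeast suspension. Incubated 16 h at 28°C, growth read by A600. MIC is the lowest concentration completely inhibiting growth; mean of three independent experiments.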
# Candida albicans [7] = test: Antimicrobial activity against antibiotic resistant Candida albicans clinical isolate 08032815 after 16 hrs by broth dilution method; type: functional; conditions: isolate 08032815, 16 h
# Outline: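 Broth dilution MIC. Samples were serially diluted in 0.9% NaCl and mixed with Sabouraud broth and yeast suspension at 2 × 10^5 CFU/mL, then incubated 16 h at 28°C. Growth was read at 600 nm. MIC is the lowest concentration giving complete growth inhibition, reported as mean of three independent experiments.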
# Candida albicans [8] = test: Antimicrobial activity against antibiotic resistant Candida albicans clinical isolate 08030809 assessed as clone count at 10 times MIC after 1 hr by colony counting assay (reference value: 228 +/- 23 CFU); type: functional
# Mus musculus [9] = test: (§4) Antiinflammatory activity in antibiotic resistant Candida albicans clinical isolate 08030809 induced mouse vaginitis model assessed as reduction in IL-6 secretion in vaginal tissue at 50 ug administered as intravaginal instillation measured on day 10 by ELISA; type: functional, Vagina; outline: as §1
# Candida albicans [10] = test: Antimicrobial activity against antibiotic resistant Candida albicans clinical isolate 08030809 in mouse vaginitis model assessed as decrease in colony count in lavage liquid of vagina at 50 ug administered as intravaginal instillation measured on day 6; type: functional
# Mus musculus [11] = test: as §4, with “microabscess number” for “IL-6 secretion”, “after 16 days” for “on day 10”, “hematoxylin-eosin staining based microscopic method” for “ELISA”; type: functional, organism-based; conditions: Vagina
# Outline: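 Mice given weekly subcutaneous estradiol valerate (0.5 mg in 0.1 mL vegetable oil) 72 h before infection. Infected intravaginally with 20 µL of 10^7 CFU/mL C. albicans 08030809. Intravaginal instillation of 20 µL daily for 16 days. Vaginal canals excised after lavage, formalin-fixed, paraffin-embedded, HE-stained. Microabscesses counted per high-power field over 6 fields per section, three independent experiments.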
# Staphylococcus aureus = test: Antimicrobial activity against Staphylococcus aureus ATCC 2592 assessed as inhibition of […] growth after 16 hrs by broth dilution method; type: functional; conditions: ATCC 2592, 16 h
# Outline: (§5)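 Broth dilution in LB broth; 100 µL of 2 × 10^5 CFU/mL bacterial suspension plus 10 µL sample (stock series in 0.9% NaCl) in 90 µL broth, 37°C for 16 h. Growth read as A600; MIC is the lowest concentration completely inhibiting growth. Mean of three independent experiments run in duplicate.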
# Candida albicans [12] = test: Antimicrobial activity against antibiotic resistant Candida albicans clinical isolate 08030809 in mouse vaginitis model assessed as colony count in lavage liquid of vagina at 20 ug administered as intravaginal instillation measured on day 16; type: functional
# Candida albicans [13] = test: Antimicrobial activity against antibiotic resistant Candida albicans clinical isolate 08032821 compound treated in PBS solution measured after 36 hrs by disc diffusion method; type: functional; conditions: isolate 08032821, 36 h; outline: as §3
# Escherichia coli = test: Antimicrobial activity against Escherichia coli ATCC 25922 assessed as inhibition of […] growth after 16 hrs by broth dilution method; type: functional; conditions: ATCC 25922, 16 h; outline: as §5
# Candida albicans [14] = test: Antimicrobial activity against antibiotic resistant Candida albicans clinical isolate 08030809 assessed as clone count at 10 times MIC after 6 hrs by colony counting assay (reference value: 14536 +/- 2467 CFU); type: functional
# Candida albicans [15] = test: Antimicrobial activity against antibiotic resistant Candida albicans clinical isolate 08030809 assessed as clone count at 5 times MIC after 6 hrs by colony counting assay (reference value: 14536 +/- 2467 CFU); type: functional
# Candida albicans [16] = test: Antimicrobial activity against antibiotic resistant Candida albicans clinical isolate 08030809 assessed as clone count at 10 times MIC after 24 hrs by colony counting assay (Rvb > 10^5 CFU); type: functional
# Bacillus subtilis = test: Antimicrobial activity against Bacillus subtilis assessed as inhibition of […] growth after 16 hrs by broth dilution method; type: functional; outline: as §5
# Candida albicans [17] = test: Antimicrobial activity against antibiotic resistant Candida albicans clinical isolate 08030809 assessed as clone count at 5 times MIC after 1 min by colony counting assay (reference value: 62 +/- 7 CFU); type: functional
# Candida albicans [18] = test: Antimicrobial activity against antibiotic resistant Candida albicans clinical isolate 08030809 assessed as clone count at MIC after 30 mins by colony counting assay (reference value: 156 +/- 16 CFU); type: functional
# HEK293 = test: Cytotoxicity against HEK293 cells assessed as cell viability at 0.39 to 100 ug/ml after 24 hrs by MTT assay; type: cell-based; conditions: human, hek293, 24 h
# Outline: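 HEK293 seeded at 1 × 10^5 cells/mL in DMEM with 10% fetal calf serum and penicillin-streptomycin, 37 °C, 5% CO2. Cells exposed to sample for 24 h, then given MTT (5 mg/mL); formazan dissolved in DMSO and read at 570 nm. Done in triplicate.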
substance,measurement,setting,value
H-VKRWKKWRWKWKKWV-NH2,Activity,Mus musculus [1],Dose-dependent effect
same,Activity,Candida albicans [2],Active
same,Activity,Candida albicans [3],Active
same,Activity,Candida albicans [4],0 CFU
same,MIC,Candida albicans [5],2.79 µg/mL
same,MIC,Candida albicans [6],1.4 µg/mL
same,MIC,Candida albicans [7],2.79 µg/mL
same,Activity,Candida albicans [8],0 CFU
same,inhibition (INH),Mus musculus [9],57%
same,inhibition (INH),Candida albicans [10],48%
same,Activity,Mus musculus [11],Active
same,MIC,Staphylococcus aureus,1.17 µg/mL
same,Activity,Candida albicans [12],5.4 ×10³ CFU/ml
same,MIC,Candida albicans [13],2.65 µg/mL
same,MIC,Escherichia coli,9.38 µg/mL
same,Activity,Candida albicans [14],0 CFU
same,Activity,Candida albicans [15],0 CFU
same,Activity,Candida albicans [16],0 CFU
same,MIC,Bacillus subtilis,1.17 µg/mL
same,Activity,Candida albicans [17],10 CFU
same,Activity,Candida albicans [18],0 CFU
same,Activity,HEK293,Non-toxic
